Measured values reported in ChEMBL document CHEMBL1154765, “A series of alpha-amino acid ester prodrugs of camptothecin: in vitro hydrolysis and A549 human lung carcinoma cell cytotoxicity” (J Med Chem, 2010).

Key:
[1] = Stability in phosphate buffer assessed as half life of camptothecin formation at 5 mg at pH 7.4 by HPLC; assay type: physicochemical; conditions: in vitro
In short: (§1)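 Prodrug (5 mg) in 2 mL 100 mM sodium phosphate buffer on shaker at 37 °C, in triplicate. Aliquots taken at set times, dried, reconstituted in methanol, and analysed by HPLC with fluorescence detection. CPT appearance fit to first-order kinetics, Ct versus C∞; half-life derived from the rate constant.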

[2] = Stability in phosphate buffer assessed as half life of camptothecin formation at 5 mg at pH 7 by HPLC; assay type: physicochemical; in short: as §1
[3] = Stability in phosphate buffer assessed as half life of camptothecin formation at 5 mg at pH 6.6 by HPLC; assay type: physicochemical; conditions: in vitro; in short: as §1
A549 = test: Cytotoxicity against human A549 cells after 48 hrs by MTT method; assay type: functional, cell-based; conditions: A549, 48 h
In short: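 A549 cells grown in DMEM/F-12 with 10% FBS, 37 °C, 5% CO2; seeded 10,000 cells/well, attached 24 h, then exposed in triplicate to 30 dilutions for 48 h. Washed with PBS, MTT added 5 h at 37 °C in dark, crystals dissolved in SDS/DMF:water, absorbance 570 nm (reference 690 nm). Viability relative to drug-free controls; IC50 from variable-slope sigmoidal fit.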

[4] = Stability in phosphate buffer assessed as half life of prodrug hydrolysis at 5 mg at pH 7.4 by HPLC; assay type: physicochemical; conditions: in vitro
In short: (§2)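 In 100 mM sodium phosphate buffer, 5 mg prodrug per 2 mL, shaken at 37 °C, triplicate runs. Timed aliquots dried, taken up in methanol, and quantified by HPLC with fluorescence detection. Prodrug loss fit to first-order decay, Ct versus C0; half-life obtained from the rate constant.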

[5] = Stability in phosphate buffer assessed as half life of prodrug hydrolysis at 5 mg at pH 7 by HPLC; assay type: physicochemical; in short: as §2
[6] = Stability in phosphate buffer assessed as half life of prodrug hydrolysis at 5 mg at pH 6.6 by HPLC; assay type: physicochemical; conditions: in vitro; in short: as §2

SMILES	t1/2 [1] [h]	t1/2 [2] [h]	t1/2 [3] [h]	IC50 (A549) [nM]	t1/2 [4] [h]	t1/2 [5] [h]	t1/2 [6] [h]
CC[C@@]1(OC(=O)CN)C(=O)OCc2c1cc1n(c2=O)Cc2cc3ccccc3nc2-1	10.79	11.26	11.54	12.2	1.774	1.802	2.564
CCC[C@@H](N)C(=O)O[C@]1(CC)C(=O)OCc2c1cc1n(c2=O)Cc2cc3ccccc3nc2-1	32.31	36.7	38.26	5.2	2.926	4.119	4.652
CC[C@@H](N)C(=O)O[C@]1(CC)C(=O)OCc2c1cc1n(c2=O)Cc2cc3ccccc3nc2-1	25.34	26.27	28.25	4.1	2.934	3.197	4.68
CC[C@@]1(OC(=O)[C@@H](C)N)C(=O)OCc2c1cc1n(c2=O)Cc2cc3ccccc3nc2-1	15.47	16.3	21.31	120	2.496	2.828	4.336
CC[C@@]1(O)C(=O)OCc2c1cc1n(c2=O)Cc2cc3ccccc3nc2-1 [CAMPTOTHECIN]	–	–	–	5.38	–	–	–
